From ChEMBL document CHEMBL4028901, “Novel Antitubercular 6-Dialkylaminopyrimidine Carboxamides from Phenotypic Whole-Cell High Throughput Screening of a SoftFocus Library: Structure-Activity Relationship and Target Identification Studies” (J Med Chem, 2017)
pIC50: −log10 of the molar value. Values after ≈ are worked out from the molar mass of the structure shown.

Experiments:
[1] = system: Mycobacterium tuberculosis; experiment: Antibacterial activity against Mycobacterium tuberculosis H37RvMA grown in GAST/Fe medium measured 7 to 14 days post inoculation by broth microdilution method; assay type: functional
Method in brief: (§1)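 H37RvMa grown to OD600 0.6–0.7, diluted 1:100 in GAST/Fe. Compounds two-fold serially diluted from a top concentration of 640 μM, in duplicate. Incubated at 37 °C with humidification.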

[2] = system: Mycobacterium tuberculosis; experiment: Antibacterial activity against Mycobacterium tuberculosis H37RvMA grown in 7H9/ADC medium measured 7 to 14 days post inoculation by broth microdilution method; assay type: functional
Vero = experiment: Cytotoxicity against African green monkey Vero cells assessed as reduction in cell viability by MTT assay; assay type: cell-based; conditions: Chlorocebus sabaeus
Method in brief: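 MTT assay in Vero cells, samples in triplicate on one occasion. Stocks at 20 mg/mL in DMSO, diluted in complete medium as 10-fold serial dilutions over 6 concentrations. Emetine used as reference. IC50 derived by non-linear dose-response curve fitting.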

[3] = Kinetic solubility of the compound in pH 7.4 solution at 10 to 220 uM after 2 hrs by shake flask method; assay type: physicochemical; conditions: for Kinetic_solubility: buffer, pH 7.4, 2 h, 220 µM; for solubility kinetic at 2 h: pH 7.4 solution, pH 7.4, read-out: Kinetic_solubility
[4] = Lipophilicity, log P of the compound at 100 uM at pH 7.4 after 3 hrs by shake-flask method; assay type: physicochemical; conditions: buffer
Method in brief: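 Shake-flask method run in triplicate. A 10 mM stock was spiked into a 1:1 mixture of phosphate buffer (pH 7.4) and n-octanol, then shaken at 1500 rpm on an orbital shaker for 3 h at room temperature.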

[5] = Kinetic solubility of the compound in fasted-state simulated intestinal fluid at 10 to 220 uM at pH 6.5 after 2 hrs by shake flask method; assay type: physicochemical; conditions: read-out: Kinetic_solubility
Method in brief: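 Miniaturised shake flask. 10 mM DMSO stocks spiked 1:50 into duplicate FaSSIF (pH 6.5), 2% final DMSO. Shaken 2 h at 25 °C, filtered, analysed by HPLC-DAD against calibration standards (10–220 μM).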

[6] = system: Mycobacterium tuberculosis; experiment: Antibacterial activity against cytochrome bd oxidase knockout GFP-fused Mycobacterium tuberculosis H37RvMA grown in 7H9/GLU/ADC medium measured on day 7 and day 14 post inoculation by fluorescence plate reader assay; assay type: functional
[7] = system: Mycobacterium tuberculosis; experiment: Antibacterial activity against wild type Mycobacterium tuberculosis H37Rv grown in GAST/Fe medium measured on day 14 post inoculation by broth microdilution method; assay type: functional; conditions: 336 h; method in brief: as §1

Compound	MIC99 [1] [µM]	MIC99 [2] [µM]	pIC50 (Vero)	Kinetic_solubility [3] [µM]	logD at 3 h, 100 µM [4]	solubility kinetic at 2 h [5] [µM]	MIC99 [6] [µM]	MIC99 [7] [µM]	solubility kinetic at 2 h [3] [µM]
COc1ccc(NC(=O)c2cc(N(C)Cc3ccc(F)cc3)ncn2)cc1	2.5 (≈ 0.916 µg/mL)	5 (≈ 1.83 µg/mL)	4.22	62					
CN(Cc1ccc(Cl)cc1)c1cc(C(=O)Nc2ccccc2)ncn1	2.3 (≈ 0.811 µg/mL)	5 (≈ 1.76 µg/mL)	3.68	< 5					
O=C(Nc1ccccc1)c1cc(N2CCc3ccccc3C2)ncn1	> 160	> 160		< 5					
COc1ccc(NC(=O)c2cc(N(C)Cc3ccccc3)ncn2)cc1	10 (≈ 3.48 µg/mL)	20 (≈ 6.97 µg/mL)	3.54		4.07	< 5	>20		
Cc1nc(C(=O)Nc2ccccc2)cc(N(C)Cc2ccc(Cl)cc2)n1	> 160	> 160							
CN1CCN(c2ccc(NC(=O)c3cc(N(C)Cc4ccc(F)cc4)ncn3)cn2)CC1	19 (≈ 8.27 µg/mL)	> 50	3.90	150					
COc1ccc(NC(=O)c2cc(N(C)Cc3ccc(Cl)cc3)nc(NC3CC3)n2)cc1	> 160	> 50		5					
CN(Cc1ccc(C(F)(F)F)cc1)c1cc(C(=O)Nc2ncn(C)n2)ncn1	10 (≈ 3.91 µg/mL)	50 (≈ 19.6 µg/mL)	4.55	173					
CN(Cc1ccc(F)cc1)c1cc(C(=O)Nc2ccon2)ncn1	160 (≈ 52.4 µg/mL)	> 50							
COCCOc1ccc(NC(=O)c2cc(N(C)Cc3ccc(F)cc3)ncn2)cc1	1.56 (≈ 0.64 µg/mL)	2.3 (≈ 0.944 µg/mL)	3.61	< 5					
CN(Cc1ccc(F)cc1)c1cc(C(=O)Nc2ccccc2)ncn1	1.56 (≈ 0.525 µg/mL)	6.25 (≈ 2.1 µg/mL)	3.53	< 5				10 (≈ 3.36 µg/mL)	
CN(CC1CCCCC1)c1cc(C(=O)Nc2ccccc2)ncn1	40 (≈ 13 µg/mL)	> 50	3.75						
CN(Cc1ccc(F)cc1)c1nc(C(=O)Nc2ccccc2)cs1	> 50	> 50	3.55						< 5
COc1ccc(NC(=O)c2ccnc(N(C)Cc3ccc(F)cc3)n2)cc1	> 50	> 50	3.56						< 5
CN(Cc1ccc(F)cc1)c1cc(-c2nnc(-c3ccccc3)[nH]2)ncn1	25 (≈ 9.01 µg/mL)	> 50	3.56	< 5					
CN1CCN(c2cccc(NC(=O)c3cc(N(C)Cc4ccc(F)cc4)ncn3)c2)CC1	37 (≈ 16.1 µg/mL)	37 (≈ 16.1 µg/mL)	3.93	74					
CN(Cc1ccccc1)c1cc(C(=O)N(C)c2ccccc2)ncn1		> 160							
CN(Cc1ccccc1Cl)c1cc(C(=O)Nc2ccccc2)ncn1		> 160		< 5					
CN(Cc1cccc(Cl)c1)c1cc(C(=O)Nc2ccccc2)ncn1	10 (≈ 3.53 µg/mL)	20 (≈ 7.06 µg/mL)		< 5					
O=C(Nc1ccccc1)c1cc(NCc2ccccc2)ncn1		> 160		< 5					
CN(Cc1ccc(F)cc1)c1ccnc(C(=O)Nc2ccccc2)c1	10 (≈ 3.35 µg/mL)		3.53						< 5
CN(Cc1ccccc1)c1cc(C(=O)Nc2ccccc2)ncn1	10 (≈ 3.18 µg/mL)	20 (≈ 6.37 µg/mL)	3.50	< 5					
CC(=O)N1CCN(c2ccc(NC(=O)c3cc(N(C)Cc4ccc(C(F)(F)F)nc4)ncn3)cc2)CC1	2.3 (≈ 1.18 µg/mL)	4.7 (≈ 2.41 µg/mL)	< 4.30						< 5
CN(Cc1ccc(F)cc1)c1cc(C(=O)Nc2ccc(N3CCOCC3)cc2)ncn1	0.6 (≈ 0.253 µg/mL)	0.78 (≈ 0.329 µg/mL)	3.63	< 5					

Compound	MIC99 [1] [µM]	MIC99 [2] [µM]	pIC50 (Vero)	Kinetic_solubility [3] [µM]	logD at 3 h, 100 µM [4]	solubility kinetic at 2 h [5] [µM]	MIC99 [6] [µM]	MIC99 [7] [µM]	solubility kinetic at 2 h [3] [µM]
CC(C)NC(=O)c1cc(N(C)Cc2ccc(C(F)(F)F)cc2)ncn1	> 160	> 50	3.66	13					
CN(c1ccccc1)c1cc(C(=O)Nc2ccccc2)ncn1		> 160		< 5					
Cc1csc(NC(=O)c2cc(N(C)Cc3ccc(F)cc3)ncn2)n1	5 (≈ 1.79 µg/mL)	37 (≈ 13.2 µg/mL)		< 5					
CN(Cc1ccc(Cl)cc1)c1cc(C(=O)Nc2ccncc2)ncn1	10 (≈ 3.54 µg/mL)		3.55	< 5					
Cc1c(C(=O)Nc2ccc(F)cc2)ncnc1N(C)Cc1ccc(F)cc1	37 (≈ 13.6 µg/mL)	> 50	3.57						< 5
O=C(Nc1ccccc1)c1cc(OCc2ccccc2)ncn1		> 160							
CN(Cc1ccc(F)cc1)c1cc(C(=O)Nc2ccccc2)cnn1	> 50	> 50	3.55	40					
CN(Cc1ccc(F)cc1)c1cc(C(Nc2ccc(F)cc2)C(F)(F)F)ncn1 (stereo unspecified)	19 (≈ 7.76 µg/mL)	37 (≈ 15.1 µg/mL)	4.38	< 5					
COc1ccc(NC(=O)c2cc(N(C)Cc3ccc(Cl)cc3)nc(N)n2)cc1	> 160	> 50							< 5
CN(Cc1ccc(F)cc1)c1cc(C(=O)Nc2ccn(C)n2)ncn1	40 (≈ 13.6 µg/mL)	> 50		90					
CN(C)CCOc1ccc(NC(=O)c2cc(N(C)Cc3ccc(F)cc3)ncn2)cc1	12.5 (≈ 5.29 µg/mL)	25 (≈ 10.6 µg/mL)		155					
CN(Cc1ccccn1)c1cc(C(=O)Nc2ccccc2)ncn1		> 160							
CCN(Cc1ccc(Cl)cc1)c1cc(C(=O)Nc2ccccc2)ncn1	40 (≈ 14.7 µg/mL)	> 50	3.57	5					
COc1ccc(NC(=O)c2cc(N(C)Cc3cccc(F)c3)ncn2)cc1	5 (≈ 1.83 µg/mL)	37 (≈ 13.6 µg/mL)	3.57					2.5 to 5 (≈ 0.916 to 1.83 µg/mL)	
O=C(Nc1ccccc1)c1ccc(=O)n(Cc2ccc(F)cc2)c1	> 50	> 50	3.51	170					
CN(CCc1ccccc1)c1cc(C(=O)Nc2ccccc2)ncn1		80 (≈ 26.6 µg/mL)		< 5					
CN(Cc1ccc(F)cc1)c1cncc(C(=O)Nc2ccc(F)cc2)n1	> 50	> 50	3.55						< 5
CN1CCN(c2ccc(NC(=O)c3cc(N(C)Cc4ccc(C(F)(F)F)nc4)ncn3)cc2)CC1	12.5 (≈ 6.07 µg/mL)	12.5 (≈ 6.07 µg/mL)	4.34	165					
CN(Cc1ccc(F)cc1)c1cc(NC(=O)c2ccccc2)ncn1	> 160			5					
CN(Cc1ccc(C#N)cc1)c1cc(C(=O)Nc2ccccc2)ncn1	20 (≈ 6.87 µg/mL)	> 50							< 5
CN(Cc1ccc(C(F)(F)F)nc1)c1cc(C(=O)Nc2ccc(N3CCOCC3)cn2)ncn1	2.3 (≈ 1.09 µg/mL)	3.13 (≈ 1.48 µg/mL)	3.68	< 5					
NNC(=O)c1ccncc1 [ISONIAZID]								0.18 (≈ 0.0247 µg/mL)	
C[C@H]1COc2c(N3CCN(C)CC3)c(F)cc3c(=O)c(C(=O)O)cn1c23 [LEVOFLOXACIN]								0.64 (≈ 0.231 µg/mL)	
